High-throughput results (PubChem BioAssay)
TCR-CD3 inh – inhibitors of human TCR-CD3 interaction, primary screen, biochemical, fluorescence, TAMRA-labeled TCR probe | actives 0.37% (n = 360,000) | T-cell receptor (TCR) | inhibition, % at 9.4 µM | AID 651800, 2012; in the data active = inhibition above about 19%;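 note: recombinant mutant TCR 2C K166C tagged with TAMRA read by polarization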
SIAE inh – human SIAE inhibitors, primary screen, biochemical, fluorescence polarization, FP-Rh probe, 1536-well HTS | Sialate O-acetylesterase (Homo sapiens), Q9HAT2 | SIAE FP-Rh probe binding | inhibition, % at 9.66 µM | actives 0.69% (n = 370,000) | AID 1053197, 2014;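 active = inhibition above a cutoff: mean of compounds within the control limits plus 3 SD of those, cut at about 17% in these data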
Target sequence (Q9HAT2 whole entry, looked up): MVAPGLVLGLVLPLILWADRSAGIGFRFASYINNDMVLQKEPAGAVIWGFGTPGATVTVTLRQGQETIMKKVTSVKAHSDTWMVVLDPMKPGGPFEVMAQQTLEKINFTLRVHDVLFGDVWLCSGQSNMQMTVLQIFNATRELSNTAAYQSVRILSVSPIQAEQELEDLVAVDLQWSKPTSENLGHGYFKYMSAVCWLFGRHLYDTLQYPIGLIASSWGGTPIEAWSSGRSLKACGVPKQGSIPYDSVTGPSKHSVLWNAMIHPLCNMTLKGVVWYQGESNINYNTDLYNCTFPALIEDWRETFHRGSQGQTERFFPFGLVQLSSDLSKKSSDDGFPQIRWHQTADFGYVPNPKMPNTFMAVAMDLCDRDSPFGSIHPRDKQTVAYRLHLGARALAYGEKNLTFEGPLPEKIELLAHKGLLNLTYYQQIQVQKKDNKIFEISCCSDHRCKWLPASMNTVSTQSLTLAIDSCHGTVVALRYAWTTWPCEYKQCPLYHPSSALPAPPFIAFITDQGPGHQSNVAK
LEDGF integ inh – blockers of LEDGF/p75-dependent integrase strand transfer – biochemical, TR-FRET, high throughput, primary screen | inhibition, % at 3.7 µM | TR-FRET IN-LEDGF/p75 DNA integration, Eu/Cy5 | actives 0.64% (n = 370,000);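 active = inhibition above the screen-wide mean plus 3 SD, cut at about 13% in these data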;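 note: signal is the Cy5 over europium emission ratio at 671 and 618 nm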
TDP2 absorb – human TDP2 enzyme inhibitors, primary screen, biochemical, epi absorbance, recombinant enzyme; Tyrosyl-DNA phosphodiesterase 2 (Homo sapiens), O95551; T5PNP hydrolysis, p-nitrophenol absorbance 415 nm; inhibition, % at 12.8 µM; actives 0.34% (n = 370,000); AID 720702, 2013;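 active = inhibition above the mean of all tested compounds plus 3 SD, set per campaign, cut at about 25% in these data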
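System: recombinant human TDP2 / Amount: 120 nM TDP2 per well / Also added: 5 mM T5PNP chromogenic substrate / Doses: 12.8 µM single point, 1% DMSO / Incubation: 2 h at 37 °C / Detection: p-Nitrophenol epi absorbance / Evaluation: % inhibition relative to enzyme-containing and enzyme-free wells / Repeats: singlicate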
mABHD4 FP – ABHD4 inhibitors, primary screen, biochemical, fluorescence polarization, mouse. purified mABHD4, FP-Rh probe fluorescence polarization. inhibition, % at 8.92 µM. actives 0.54% (n = 370,000). AID 720543, 2013;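 active = inhibition exceeding the mean over every tested compound plus 3 SD, cut at about 30% in these data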
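Test system: mABHD4 protein | Buffer or medium: HEPES pH 7.0 buffer, 150 mM NaCl, 0.01% Pluronic F-127 | Probe or stimulus: FP-Rh fluorescent activity-based probe, added after compound pre-incubation | Timing: Pre-incubation 45 min, probe exposure 60 min, at 25 °C | Technique: Fluorescence polarization, excitation 525 nm, emission 598 nm, BODIPY TMR filters | Repeats: Single well per compound (singlicate)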
HTRA1 inh – HTRA1 serine protease inhibitors, primary screen, biochemical, fluorescence polarization, HTS; AID 504803, 2011; inhibition, % at 5.96 µM; recombinant HTRA1, FP-rhodamine activity-based probe; actives 0.5% (n = 340,000); Q92743; in the data active = inhibition above about 36%
IN multimer up – HIV-1 IN multimer formation enhancers, counter-screen for LEDGF/p75 integration inhibitor project, biochemical, TR-FRET | TR-FRET HIV-1 integrase multimerization | actives 17% (n = 2,000) | shares compounds with LEDGF integ inh | activation, % at 7.7 µM; in the data active = activation above about 8.9%
TR-FRET interf – TR-FRET optical interference artefacts, confirmation, artefact control for LEDGF/p75-dependent integration inhibitor project, biochemical, HIV-1 IN multimerization; shares compounds with LEDGF integ inh; inhibition, % at 7.7 µM; 2,000 tested, under 10 active; TR-FRET optical interference counterscreen;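 active = inhibition above the mean over all tested compounds plus 3 SD, which no compound reached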
IN-LEDGF confirm – inhibitors of HIV-1 IN-LEDGF/p75 DNA integration, confirmation, biochemical, TR-FRET | shares compounds with LEDGF integ inh | TR-FRET LEDGF/p75-dependent HIV-1 integration | inhibition, % at 3.7 µM | actives 36% (n = 2,000); in the data active = inhibition above about 14%
A number is an active result. Most compounds without a hit are left out; they make up all but 2.2% or so of the library.

Screening O=C1C(=O)N(Cc2ccc(-c3ccccc3)cc2)c2ccc(OC(F)(F)F)cc21 returned SIAE inh inactive, LEDGF integ inh inactive, TDP2 absorb inactive and mABHD4 FP inactive.
`Cc1cccc(N=C2NC(=O)/C(=C/C=C/c3ccco3)S2)c1` gave TCR-CD3 inh inactive, SIAE inh inactive, LEDGF integ inh 26, TDP2 absorb inactive, mABHD4 FP inactive, HTRA1 inh inactive, IN multimer up inactive, TR-FRET interf inactive and IN-LEDGF confirm 55.
C#Cc1ccc(NC(=O)C2(C)CCN2C(=O)CC(c2ccccc2)c2ccccc2)cc1 (configuration not stated) was read as TCR-CD3 inh inactive, SIAE inh inactive, LEDGF integ inh inactive, TDP2 absorb inactive and mABHD4 FP inactive.
`O=C1c2cccc(Sc3ccccc3)c2C(=O)c2c(Sc3ccccc3)cccc21` gave TCR-CD3 inh inactive, SIAE inh inactive, LEDGF integ inh 14, TDP2 absorb inactive, mABHD4 FP inactive, IN multimer up inactive, TR-FRET interf inactive and IN-LEDGF confirm inactive.
For Cc1ccccc1OCC(=O)OCC(=O)Nc1cc(C(F)(F)F)ccc1N1CCOCC1 the results were TCR-CD3 inh inactive, SIAE inh inactive, LEDGF integ inh 17, TDP2 absorb inactive, mABHD4 FP inactive, HTRA1 inh inactive, IN multimer up inactive, TR-FRET interf inactive and IN-LEDGF confirm inactive.
Screening O=C(CCS(=O)(=O)c1ccc(Br)cc1)N1CCN(c2ccc(F)cc2)CC1 returned TCR-CD3 inh inactive, SIAE inh inactive, LEDGF integ inh 19, TDP2 absorb inactive, mABHD4 FP inactive, HTRA1 inh inactive, IN multimer up inactive, TR-FRET interf inactive and IN-LEDGF confirm inactive.
For COC(=O)[C@]12C[C@H](CC(=O)NCc3cccc4ccccc34)C(=O)N(Cc3ccc4c(c3)OCO4)C1=C[C@H](COCc1ccccc1)O[C@@H]2C the results were TCR-CD3 inh inactive, SIAE inh inactive, LEDGF integ inh inactive, TDP2 absorb inactive and mABHD4 FP inactive.
Screening CCN(CC)S(=O)(=O)c1ccc(N2CCOCC2)c(NC(=O)c2ccc3ccccc3c2)c1 returned TCR-CD3 inh inactive, SIAE inh inactive, LEDGF integ inh inactive, TDP2 absorb inactive, mABHD4 FP inactive and HTRA1 inh inactive.
Screening Cc1ccc(O)c(-c2[nH]ncc2C(=O)c2ccc(Br)cc2)c1 returned TCR-CD3 inh inactive, SIAE inh inactive, LEDGF integ inh 14, TDP2 absorb inactive, mABHD4 FP inactive, HTRA1 inh inactive, IN multimer up inactive, TR-FRET interf inactive and IN-LEDGF confirm inactive.
`C[C@H]1[C@@H](NC(=O)C2CCC2)CC[C@@]23CCCN2C(=O)CCC[C@@H]13` gave SIAE inh inactive, LEDGF integ inh inactive, TDP2 absorb inactive and mABHD4 FP inactive.
`CCC(c1c[nH]c2ccccc12)c1cn(C)c2ccccc12` (configuration not stated) gave SIAE inh inactive, LEDGF integ inh inactive, TDP2 absorb inactive and mABHD4 FP inactive.
For CCOC(=O)C1=NOC(C(=O)Nc2nccs2)(C(=O)C2CC2)C1 (configuration not stated) the results were SIAE inh inactive, LEDGF integ inh inactive, TDP2 absorb inactive and mABHD4 FP inactive.
For CC(=O)Nc1cc(C(F)(F)F)ccc1Oc1cccc(Br)c1 the results were TCR-CD3 inh inactive, SIAE inh inactive, LEDGF integ inh 16, TDP2 absorb inactive, mABHD4 FP inactive, HTRA1 inh inactive, IN multimer up inactive, TR-FRET interf inactive and IN-LEDGF confirm inactive.
`COc1ccc(OC)c(C2C(C#N)=C(N)Oc3cc(N)ccc32)c1` (configuration not stated) gave TCR-CD3 inh inactive, SIAE inh inactive, LEDGF integ inh 14, TDP2 absorb inactive, mABHD4 FP inactive, HTRA1 inh inactive, IN multimer up inactive, TR-FRET interf inactive and IN-LEDGF confirm inactive.
For O=C(/C=C/c1ccco1)N(c1ccccn1)c1ccccn1 the results were TCR-CD3 inh inactive, SIAE inh inactive, LEDGF integ inh 22, TDP2 absorb inactive, mABHD4 FP inactive, HTRA1 inh inactive, IN multimer up inactive, TR-FRET interf inactive and IN-LEDGF confirm 46.
Screening COC(=O)[C@]12C[C@H](CC(=O)N3CCC(c4ccccc4)CC3)C(=O)N(Cc3ccccc3)C1=C[C@H](C(C)C)O[C@@H]2C1CC1 returned TCR-CD3 inh inactive, SIAE inh inactive, LEDGF integ inh inactive, TDP2 absorb inactive and mABHD4 FP inactive.
CC(C(=O)N(C)C1CCS(=O)(=O)C1)N1C(=O)/C(=C/c2ccco2)SC1=S (configuration not stated) was read as TCR-CD3 inh inactive, SIAE inh inactive, LEDGF integ inh 30, TDP2 absorb inactive, mABHD4 FP inactive, HTRA1 inh inactive, IN multimer up inactive, TR-FRET interf inactive and IN-LEDGF confirm 15.
Screening N#CC1=C(N)Oc2cc(N)ccc2C1c1cccc(F)c1 (configuration not stated) returned TCR-CD3 inh inactive, SIAE inh inactive, LEDGF integ inh 15, TDP2 absorb inactive, mABHD4 FP inactive, HTRA1 inh inactive, IN multimer up inactive, TR-FRET interf inactive and IN-LEDGF confirm inactive.
For O=C(/C=C/c1ccco1)Oc1cccc2cccnc12 the results were TCR-CD3 inh inactive, SIAE inh inactive, LEDGF integ inh 14, TDP2 absorb inactive, mABHD4 FP inactive, HTRA1 inh inactive, IN multimer up inactive, TR-FRET interf inactive and IN-LEDGF confirm inactive.
Screening Cc1ccc(-n2c(SCC(=O)c3ccccc3Br)nnc2-c2ccncc2)cc1 returned SIAE inh inactive, LEDGF integ inh inactive, TDP2 absorb inactive and mABHD4 FP inactive.
For O=C(NCCc1c[nH]c2ccccc12)[C@H](Cc1c[nH]c2ccccc12)NC1(C(=O)NC2CCCCC2)CCCCCCC1 the results were SIAE inh inactive, LEDGF integ inh inactive, TDP2 absorb inactive and mABHD4 FP inactive.
